Most compounds without a hit are left out; they make up all but 1.9% or so of the library.
ADAM10 inh: human ADAM10 inhibitors, primary screen, biochemical, QFRET, HTS; recombinant ADAM10, EDANS/DABCYL FRET peptide cleavage, 3 h; inhibition, % at 7 µM; actives 0.62% (n = 370,000);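 active means inhibition above a per-campaign cutoff equal to the mean of compounds falling between control-based bounds plus 3 SD, cut at about 20% in these data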
SENP1 FRET inh: human SENP1 catalytic domain inhibitors, primary screen, biochemical, FRET, uHTS; Sentrin-specific protease 1 (Homo sapiens), Q9P0U3; recombinant SENP1 catalytic domain, CyPet-SUMO1-YPet FRET cleavage; inhibition, % at 10 µM; actives 0.21% (n = 360,000); AID 624204, 2012;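 active means inhibition at least 30% at 10 µM, raw YFP signal under a set limit, fluorescence ratio 0.5 to 1.5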
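Material: hSENP1 catalytic domain, recombinant; medium: Tris pH 8 with BME, BSA, NP40 and catalase; compound: single concentration of 10 µM compound, 0.5% DMSO final; technique: FRET read of cyan and yellow fluorescence; timing: 50 min enzyme reaction, room temperature, light-protected; reagent: SFCypet-SUMO1-SFYpet substrate at 25 nM; control set: no-enzyme low, enzyme-DMSO high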
FAS-TE inh: FAS thioesterase domain inhibitors, primary screen, biochemical, fluorescence intensity, uHTS; recombinant FAS-TE, OMFH fluorogenic substrate, fluorescence endpoint; inhibition, % at 15 µM; actives 0.67% (n = 360,000); AID 602261, 2012;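 active means compounds whose normalised, plate-corrected inhibition of enzyme fluorescence in the single-dose primary screen is 50% or more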
ADAM17 inh: ADAM17 inhibitors, primary screen, biochemical, QFRET | recombinant ADAM17, EDANS/DABCYL FRET peptide cleavage | inhibition, % at 6.95 µM | actives 0.83% (n = 370,000);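 active means inhibition above the mean of compounds lying between control limits plus 3 SD, set per campaign, cut at about 8.5% in these data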
ADAM10 confirm: human ADAM10 inhibitors, confirmation, biochemical, QFRET, triplicate; shares compounds with ADAM10 inh; ADAM10 QFRET peptide cleavage, EDANS fluorescence; inhibition, % at 6.95 µM; actives 1% (n = 2,100);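 active means inhibition above about 20% chosen separately for each screening run, limit read from the data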
ADAM17 ctr: ADAM17 inhibitors, counter-screen for ADAM10 exosite inhibitor project, biochemical, QFRET, high throughput; AID 743214, 2013; actives 0.5% (n = 2,100); shares compounds with ADAM10 inh; inhibition, % at 6.95 µM; ADAM17 QFRET peptide cleavage, EDANS fluorescence;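 active means mean triplicate inhibition above the solvent-only control wells' mean plus 3 SD, cut at about 12% in these data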
ADAM10 counter: ADAM10 inhibitors, counter-screen for ADAM17 exosite inhibitor project, biochemical, FRET, human ADAM10; shares compounds with ADAM17 inh; recombinant ADAM10, EDANS/DABCYL FRET peptide cleavage, 3 h; inhibition, % at 6.95 µM; actives 47% (n = 2,900); AID 743256, 2014;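 active means mean inhibition over the triplicate runs exceeds the activity threshold set in the earlier primary screen, cut at about 20% in these data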
ADAM17 confirm: ADAM17 inhibitors, hit retest, confirmation, biochemical, QFRET peptide cleavage | inhibition, % at 6.95 µM | shares compounds with ADAM17 inh | recombinant ADAM17, EDANS/DABCYL QFRET peptide cleavage | actives 65% (n = 2,900);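 active means mean inhibition across replicates above the hit cutoff set in the primary screen, cut at about 8.5% in these data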
Of the large screens only hits and unclear results are named; the others gave an inactive call (follow-up assays come after a bar, where shown).

CC1(c2nnc(-c3cccc(Cl)c3)o2)CC(c2ccc(Cl)cc2)=NO1 (configuration not stated)	none
c1ccc2c(c1)N=C(N1CCN(Cc3ccc4c(c3)OCO4)CC1)c1ccccc1S2	none (no result: SENP1 FRET inh, FAS-TE inh)
Cc1ccc(C(=O)N2CCN(C3c4cccc5cccc(c45)C3NS(=O)(=O)c3ccccc3)CC2)cc1 (configuration not stated)	ADAM10 inh 24, ADAM17 inh 11 | ADAM10 confirm inactive | ADAM17 ctr inactive | ADAM10 counter inactive | ADAM17 confirm 12
Cc1ccc(-c2ccc(CN3C(C(C)C)C(=O)N(Cc4cn(CC5CCCCC5)nn4)CCS3(=O)=O)cc2)cc1 (configuration not stated)	none
Cc1ccc(Cn2ccc(-c3cnc(-c4ccccc4)s3)n2)cc1	none
COc1cc(NC(=S)NCCC(c2ccccc2)c2ccccc2)cc(OC)c1	ADAM10 inh 23, ADAM17 inh 12 | ADAM10 confirm inactive | ADAM17 ctr inactive | ADAM10 counter 20 | ADAM17 confirm 13
O=C1CC(=O)N(CCc2ccccc2)C(=O)N1CCc1ccccc1	ADAM10 inh 24, ADAM17 inh 13 | ADAM10 confirm inactive | ADAM17 ctr inactive | ADAM10 counter 25 | ADAM17 confirm 9.9
C[C@H](NC(=O)c1nc[nH]c1C(=O)NCc1ccc(CNC(=O)OC(C)(C)C)cc1)c1ccccc1	ADAM10 inh 54, ADAM17 inh 25 | ADAM10 confirm inactive | ADAM17 ctr inactive | ADAM10 counter 29 | ADAM17 confirm 16
CC(C)CC1C(=O)N(Cc2cn(CCC3OCCO3)nn2)CCS(=O)(=O)N1Cc1ccc(-c2ccc(F)cc2)cc1 (configuration not stated)	ADAM10 inh 25.1, ADAM17 inh 11.1 | ADAM10 confirm inactive | ADAM17 ctr inactive | ADAM10 counter 30.9 | ADAM17 confirm 16.7
CCCC(C)NC(=O)c1cc(C(=O)OC)cc([N+](=O)[O-])c1 (configuration not stated)	none
CCOc1ccc(-n2c(SCC(=O)Nc3ccc(S(=O)(=O)Nc4nccs4)cc3)nnc2-c2ccc(C(C)(C)C)cc2)cc1	ADAM10 inh 21.9, ADAM17 inh 12.4 (no result: SENP1 FRET inh, FAS-TE inh) | ADAM10 confirm inactive | ADAM17 ctr inactive | ADAM10 counter 39.9 | ADAM17 confirm 20.9
O=C(C(=O)N1CCN(c2ccccc2Cl)CC1)c1c[nH]c2ccccc12	ADAM10 inh 25.9, ADAM17 inh 13.7 | ADAM10 confirm inactive | ADAM17 ctr inactive | ADAM10 counter 20.6 | ADAM17 confirm 11.8
C#CCNC(=O)C[C@H]1C[C@@]2(C(=O)OC)C(=C[C@H](C(C)C)O[C@@H]2C2CC2)N(CCC2=CCCCC2)C1=O	none (no result: SENP1 FRET inh, FAS-TE inh)
NC(=O)CSc1ncc(-c2ccc([N+](=O)[O-])cc2)[nH]1	none
CC(C)(C)N(Cc1cn(Cc2ccccc2)nn1)S(=O)(=O)c1ccc(F)cc1Br	none (no result: SENP1 FRET inh, FAS-TE inh)
CC(C)C1C(=O)N(Cc2cn(CC3CCCCC3)nn2)CCS(=O)(=O)N1Cc1ccc(-c2ccccc2)cc1 (configuration not stated)	ADAM10 inh 22.3, ADAM17 inh 11.0 | ADAM10 confirm inactive | ADAM17 ctr inactive | ADAM10 counter 38.4 | ADAM17 confirm 15.1
C[C@@H]1CN([C@@H](C)CO)C(=O)Cc2cc(NC(=O)Nc3ccc(C(F)(F)F)cc3)ccc2O[C@@H]1CN(C)S(=O)(=O)c1ccc(Cl)cc1	ADAM10 inh 35, ADAM17 inh 15 | ADAM10 confirm inactive | ADAM17 ctr inactive | ADAM10 counter 51 | ADAM17 confirm 27
COc1ccc(CCN2C(=O)c3[nH]nc(-c4ccccc4O)c3C2c2cccc(Cl)c2)cc1 (configuration not stated)	ADAM10 inh 36, ADAM17 inh 14 | ADAM10 confirm inactive | ADAM17 ctr inactive | ADAM10 counter 41 | ADAM17 confirm 17
CN(Cc1ccccc1Cl)C(=O)CN1C(=O)C2(OCCCO2)c2ccccc21	none (no result: SENP1 FRET inh, FAS-TE inh)
C/C(=C/c1nc(N)n(Cc2ccccc2)c1Cc1ccccc1)Cn1[nH]c(=O)n(-c2ccccc2)c1=O	none (no result: SENP1 FRET inh, FAS-TE inh)
O=[N+]([O-])c1c(NCCO)cc(N2CCCCCC2)c2nonc12	none
CCOC(=O)CSc1nc2ccc(C)cc2cc1C#N	none
CN1CCN(c2ccc([N+](=O)[O-])c(-n3nc(-c4ccccc4)c4ccccc4c3=O)c2)CC1	ADAM10 inh 20, ADAM17 inh 13 | ADAM10 confirm inactive | ADAM17 ctr inactive | ADAM10 counter inactive | ADAM17 confirm 9.7
Nc1[nH]c(C(=O)c2ccccc2)c(-c2ccc3ccccc3c2)c1C(=O)NCc1ccc(F)cc1	none (no result: SENP1 FRET inh, FAS-TE inh)
CCOC(=O)c1ccc(NC(=O)Cn2nnc(-c3ccccc3C)n2)cc1	ADAM10 inh 22, ADAM17 inh 10 | ADAM10 confirm inactive | ADAM17 ctr inactive | ADAM10 counter 41 | ADAM17 confirm 24
CCn1c(SCC(=O)Nc2cccc3ccccc23)nnc1-c1cccs1	none (no result: SENP1 FRET inh, FAS-TE inh)
NC(=O)CC(NC(=O)c1ccccc1)c1ccc(N2CCCCCCC2)c([N+](=O)[O-])c1 (configuration not stated)	none
COc1ccccc1CNC(=O)C/C(C)=N/NC(=O)Cc1ccc(OC)c(OC)c1	none
CC(C)OP(=O)(O)C(C)NC(=O)OCc1ccccc1 (configuration not stated)	none (no result: SENP1 FRET inh, FAS-TE inh)
CC(C)(C)OC(=O)NCCCCCNC(=O)c1[nH]cnc1C(=O)Nc1ccc(Cl)cc1	ADAM10 inh 31, ADAM17 inh 14 | ADAM10 confirm inactive | ADAM17 ctr inactive | ADAM10 counter 39 | ADAM17 confirm 22
Cc1ccc(-c2onc(C)c2C)cc1S(=O)(=O)N1CCOc2ccccc21	ADAM10 inh 21.2, ADAM17 inh 14.4 | ADAM10 confirm inactive | ADAM17 ctr inactive | ADAM10 counter inactive | ADAM17 confirm inactive
O=S1(=O)c2c(cccc2N2CCSCC2)Oc2ccccc2CN1Cc1cn(Cc2ccccc2C(F)(F)F)nn1	none (no result: SENP1 FRET inh, FAS-TE inh)

Compound activity: PubChem, several laboratories
